From ChEMBL document CHEMBL1146117, “Inhibitors of human mitotic kinesin Eg5: characterization of the 4-phenyl-tetrahydroisoquinoline lead series” (Bioorg Med Chem Lett, 2006)

Assays:
[1] = molecular target: T1, Kinesin-like protein KIF11 (Homo sapiens, UniProt P52732); experiment: Inhibition of Eg5 by ATPase assay; type: functional
T1 sequence (P52732 whole entry): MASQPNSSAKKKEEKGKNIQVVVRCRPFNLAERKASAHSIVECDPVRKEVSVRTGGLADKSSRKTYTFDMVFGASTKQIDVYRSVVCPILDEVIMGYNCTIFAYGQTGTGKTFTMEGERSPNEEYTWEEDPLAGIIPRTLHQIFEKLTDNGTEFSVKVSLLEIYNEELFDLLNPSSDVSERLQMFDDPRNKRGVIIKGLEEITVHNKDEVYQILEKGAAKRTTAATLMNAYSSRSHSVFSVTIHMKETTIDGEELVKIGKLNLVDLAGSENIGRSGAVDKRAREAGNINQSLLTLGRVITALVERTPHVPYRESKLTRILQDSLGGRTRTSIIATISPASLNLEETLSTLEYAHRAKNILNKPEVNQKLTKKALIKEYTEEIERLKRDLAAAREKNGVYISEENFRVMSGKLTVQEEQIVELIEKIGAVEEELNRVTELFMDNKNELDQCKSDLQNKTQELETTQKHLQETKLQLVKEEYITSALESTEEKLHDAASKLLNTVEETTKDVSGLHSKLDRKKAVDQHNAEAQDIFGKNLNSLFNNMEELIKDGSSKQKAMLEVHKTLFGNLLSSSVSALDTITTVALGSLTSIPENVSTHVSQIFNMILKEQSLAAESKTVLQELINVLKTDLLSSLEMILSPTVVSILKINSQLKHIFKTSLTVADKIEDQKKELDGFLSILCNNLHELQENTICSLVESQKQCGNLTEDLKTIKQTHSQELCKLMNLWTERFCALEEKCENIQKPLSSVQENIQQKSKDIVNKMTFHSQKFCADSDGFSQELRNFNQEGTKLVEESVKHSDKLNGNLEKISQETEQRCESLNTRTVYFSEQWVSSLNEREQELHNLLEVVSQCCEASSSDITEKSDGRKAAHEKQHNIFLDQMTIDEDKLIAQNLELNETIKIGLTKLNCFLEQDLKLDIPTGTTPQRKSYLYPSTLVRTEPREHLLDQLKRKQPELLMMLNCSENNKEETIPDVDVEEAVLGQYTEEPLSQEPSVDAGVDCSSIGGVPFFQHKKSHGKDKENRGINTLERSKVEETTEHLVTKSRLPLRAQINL
Outline: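 Eg5 motor-domain protein ATPase activity read with a Kinase-Glo luminescent ATP kit. IC50 taken from dose–response curves of triplicate data points. Values are means ± SD of three independent experiments.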

[2] = tested on: A2780; experiment: Antiproliferative activity against human A2780 cells; type: functional, cell-based
Outline: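 A2780 ovarian carcinoma cells were exposed to compound for 72 h. IC50 derived from dose–response curves of triplicate data points, reported as the mean ± SD of three independent experiments.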

[3] = tested on: A2780; experiment: Cell cycle arrest in A2780 cells by accumulation at S phase at 0.257 uM; type: functional, Homo sapiens
Outline: (§1)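 A2780 cells were treated for 17 h at 0.257 or 0.328 µM, with nocodazole 0.1 µM as positive control and DMSO 0.08% as negative control. Cell-cycle profile (% G1, S, G2+M) and mitotic index (% cells in M phase) were quantified by flow cytometry.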

[4] = tested on: A2780; experiment: Cell cycle arrest in A2780 cells by accumulation at G1 phase at 0.328 uM; type: functional, Homo sapiens; outline: as §1
[5] = tested on: LNCaP; experiment: Antiproliferative activity against human LNCaP cells; type: functional, cell-based
Outline: (§2)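 Each tumour cell line in the panel was exposed to compound for 72 h, and IC50 was determined after that exposure.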

[6] = tested on: CCRF-CEM; experiment: Antiproliferative activity against human CCRF-CEM cells; type: functional, cell-based; outline: as §2
[7] = tested on: DU-145; experiment: Antiproliferative activity against human Du145 cells; type: functional, cell-based; outline: as §2
[8] = tested on: MDA-MB-468; experiment: Antiproliferative activity against human MDA-MB-468 cells; type: functional, cell-based; outline: as §2
[9] = tested on: A2780; experiment: Mitotic index in A2780 cells at M phase at 0.328 uM; type: functional, Homo sapiens; outline: as §1
[10] = tested on: A2780; experiment: Antiproliferative activity against human A2780-TAXR cells; type: functional, cell-based; outline: as §2
[11] = tested on: NCI-H446; experiment: Antiproliferative activity against human NCI-H446 cells; type: functional, cell-based; outline: as §2
[12] = tested on: A2780; experiment: Cell cycle arrest in A2780 cells by accumulation at G1 phase at 0.257 uM; type: functional, Homo sapiens; outline: as §1
[13] = tested on: A2780; experiment: Mitotic index in A2780 cells at M phase at 0.257 uM; type: functional, Homo sapiens; outline: as §1
[14] = tested on: MDA-MB-231; experiment: Antiproliferative activity against human MDA-MB-231 cells; type: functional, cell-based; outline: as §2
[15] = tested on: SW-620; experiment: Antiproliferative activity against human SW620 cells; type: functional, cell-based; outline: as §2
[16] = tested on: A2780; experiment: Antiproliferative activity against human A2780S cells; type: functional, cell-based; outline: as §2
[17] = tested on: HCT-116; experiment: Antiproliferative activity against human HCT116 cells; type: functional, cell-based; outline: as §2
[18] = tested on: M109; experiment: Antiproliferative activity against mouse M109 cells; type: functional, cell-based; outline: as §2
[19] = tested on: A2780; experiment: Cell cycle arrest in A2780 cells by accumulation at G2/M phase at 0.328 uM; type: functional, Homo sapiens; outline: as §1
[20] = tested on: PC-3; experiment: Antiproliferative activity against human PC3 cells; type: functional, cell-based; outline: as §2
[21] = tested on: A2780; experiment: Cell cycle arrest in A2780 cells by accumulation at S phase at 0.328 uM; type: functional, Homo sapiens; outline: as §1
[22] = tested on: SHP77; experiment: Antiproliferative activity against human SHP77 cells; type: functional, cell-based; outline: as §2
[23] = tested on: P388; experiment: Antiproliferative activity against mouse P388 cells; type: functional, cell-based; outline: as §2
[24] = tested on: A2780; experiment: Cell cycle arrest in A2780 cells by accumulation at G2/M phase at 0.257 uM; type: functional, Homo sapiens; outline: as §1
[25] = tested on: A2780; experiment: Cell cycle arrest in A2780 cells by accumulation at G2/M phase at 0.1 uM; type: functional, Homo sapiens; outline: as §1
[26] = tested on: A2780; experiment: Cell cycle arrest in A2780 cells by accumulation at S phase at 0.1 uM; type: functional, Homo sapiens; outline: as §1
[27] = tested on: A2780; experiment: Cell cycle arrest in A2780 cells by accumulation at G1 phase at 0.1 uM; type: functional, Homo sapiens; outline: as §1
[28] = tested on: A2780; experiment: Mitotic index in A2780 cells at M phase at 0.1 uM; type: functional, Homo sapiens; outline: as §1

CNC(=O)N1Cc2c(ccc(C)c2C)C(c2ccccc2)C1 (stereo not given)
IC50 [1]: > 25 µM

Cc1ccc2c(c1C)CN(C(=O)N1CCOCC1)CC2c1ccccc1 (stereo not given)
IC50 [1]: 22.3 µM

Cc1ccc2c(c1C)CN(C(C)C)CC2c1ccccc1 (stereo not given)
IC50 [1]: 11 µM | IC50 [2]: 6.28 µM

CC(=O)N1Cc2c(ccc(C)c2C)C(c2ccccc2)C1 (stereo not given)
IC50 [1]: 17.9 µM

Cc1ccc2c(c1C)CN(C(=O)c1ccccc1)CC2c1ccccc1 (stereo not given)
IC50 [1]: 16.4 µM | IC50 [2]: 7.77 µM

COC(=O)N1Cc2c(ccc(C)c2C)C(c2ccccc2)C1 (stereo not given)
IC50 [1]: 14.4 µM

CN(C)C(=O)N1Cc2c(Cl)cccc2C(c2cccc(O)c2)C1 (stereo not given)
IC50 [1]: > 25 µM

Cc1ccc2c(c1C)CN(C(=O)N(C)C)CC2c1cccc(C(F)(F)F)c1 (stereo not given)
IC50 [1]: 13.2 µM

Cc1ccc2c(c1C)CN(CCCCN(C)C)CC2c1ccccc1 (stereo not given)
IC50 [1]: 5.36 µM | IC50 [2]: 1.86 µM

COc1ccc2c(c1)CN(C(=O)N(C)C)CC2c1cccc(O)c1 (stereo not given)
IC50 [1]: 0.617 µM | IC50 [2]: 0.402 µM

Cc1ccc2c(c1C)CN(CCc1ccccc1)CC2c1ccccc1 (stereo not given)
IC50 [1]: > 25 µM

Cc1ccc2c(c1C)CN(C(=O)N(C)C)C[C@@H]2c1cccc(O)c1
Activity [3]: 11.8% | Activity [4]: 3.1% | IC50 [5]: 0.807 µM | IC50 [6]: 0.282 µM | IC50 [7]: 0.484 µM | IC50 [8]: 0.35 µM | Activity [9]: 52.2% | IC50 [10]: 0.215 µM | IC50 [11]: 0.36 µM | Activity [12]: 9.1% | Activity [13]: 39.3% | IC50 [2]: 0.234 µM | IC50 [14]: 0.48 µM | IC50 [15]: 0.466 µM | IC50 [16]: 0.267 µM | IC50 [17]: 0.259 µM | IC50 [18]: 0.259 µM | Activity [19]: 84% | IC50 [20]: 0.223 µM | Activity [21]: 5.9% | IC50 [22]: 0.261 µM | IC50 [23]: 0.46 µM | Activity [24]: 73.2%

Cc1ccc2c(c1C)CN(CCCCN)CC2c1ccccc1 (stereo not given)
IC50 [1]: 4.65 µM | IC50 [2]: 2.37 µM

Cc1ccc2c(c1C)CN(CCn1cccc1)CC2c1ccccc1 (stereo not given)
IC50 [1]: > 25 µM

CN(C)C(=O)N1Cc2cc(Cl)ccc2C(c2cccc(O)c2)C1 (stereo not given)
IC50 [1]: 2.49 µM | IC50 [2]: 1.19 µM

CN(C)C(=O)N1Cc2c(Br)cccc2C(c2cccc(O)c2)C1 (stereo not given)
IC50 [1]: > 25 µM

COc1ccc2c(c1OC)CN(C(=O)N(C)C)CC2c1cccc(O)c1 (stereo not given)
IC50 [1]: 12.8 µM | IC50 [2]: 2.92 µM

CN(C)C(=O)N1Cc2cc(F)ccc2C(c2cccc(O)c2)C1 (stereo not given)
IC50 [1]: > 25 µM

Cc1ccc2c(c1C)CN(CCCN(C)C)CC2c1ccccc1 (stereo not given)
IC50 [1]: 8.88 µM | IC50 [2]: 3.24 µM

Cc1ccc2c(c1C)CN(C(=O)N(C)CCCN(C)C)CC2c1ccccc1 (stereo not given)
IC50 [1]: 5.44 µM | IC50 [2]: 1.21 µM

Cc1ccc2c(c1C)CN(C(=O)N(C)C)CC2c1cccc(Cl)c1 (stereo not given)
IC50 [1]: 3.48 µM | IC50 [2]: 3.02 µM

Cc1ccc2c(c1C)CN(C)CC2c1ccccc1 (stereo not given)
IC50 [1]: 18.4 µM | IC50 [2]: 7.3 µM

CCN1Cc2c(ccc(C)c2C)C(c2ccccc2)C1 (stereo not given)
IC50 [1]: 25.2 µM | IC50 [2]: 5.3 µM

Cc1ccc2c(c1C)CNCC2c1ccccc1 (stereo not given)
IC50 [1]: 8.33 µM | IC50 [2]: 9.04 µM

Cc1ccc2c(c1C)CN(C(=O)N1CCCCC1)CC2c1ccccc1 (stereo not given)
IC50 [1]: 12.8 µM | IC50 [2]: 2.83 µM

Cc1ccc2c(c1C)CN(CCCN)CC2c1ccccc1 (stereo not given)
IC50 [1]: 3.06 µM | IC50 [2]: 2.42 µM

CN(C)C(=O)N1Cc2c(ccc(Cl)c2Cl)C(c2cccc(O)c2)C1 (stereo not given)
IC50 [1]: 1.27 µM | IC50 [2]: 3.44 µM

Cc1ccc2c(c1C)CN(S(C)(=O)=O)CC2c1ccccc1 (stereo not given)
IC50 [1]: > 25 µM

Cc1ccc2c(c1C)CN(C(=O)N(C)C)CC2c1ccccc1 (stereo not given)
IC50 [1]: 2.75 µM | IC50 [2]: 1.2 µM

Cc1ccc2c(c1C)CN(C(=O)N(C)C)CC2c1cccc(O)c1 (stereo not given)
IC50 [1]: 0.306 µM | IC50 [2]: 0.376 µM

CCOC(=O)N1Cc2c(ccc(C)c2C)C(c2ccccc2)C1 (stereo not given)
IC50 [1]: > 25 µM

Cc1cccc2c1CN(C(=O)N(C)C)CC2c1cccc(O)c1 (stereo not given)
IC50 [1]: 4.71 µM | IC50 [2]: 2.05 µM

CN(C)C(=O)N1Cc2ccccc2C(c2cccc(O)c2)C1 (stereo not given)
IC50 [1]: > 25 µM

Cc1ccc2c(c1C)CN(CCN)CC2c1ccccc1 (stereo not given)
IC50 [1]: 2.27 µM | IC50 [2]: 2.31 µM

CN(C)C(=O)N1Cc2c(ccc3c2OCC3)C(c2cccc(O)c2)C1 (stereo not given)
IC50 [1]: 0.639 µM | IC50 [2]: 0.235 µM

Cc1ccc2c(c1C)CN(C(N)=O)CC2c1ccccc1 (stereo not given)
IC50 [1]: > 25 µM

CN(C)C(=O)N1Cc2cc(I)ccc2C(c2cccc(O)c2)C1 (stereo not given)
IC50 [1]: 0.317 µM | IC50 [2]: 0.363 µM

Cc1ccc2c(c1C)CN(C(=O)N(C)C)CC2c1ccc(O)cc1 (stereo not given)
IC50 [1]: > 25 µM

CN(C)C(=O)N1Cc2c(F)cccc2C(c2cccc(O)c2)C1 (stereo not given)
IC50 [1]: > 25 µM

COc1cccc2c1CN(C(=O)N(C)C)CC2c1cccc(O)c1 (stereo not given)
IC50 [1]: 1.78 µM | IC50 [2]: 0.332 µM

Cc1ccc2c(c1)CN(C(=O)N(C)C)CC2c1cccc(O)c1 (stereo not given)
IC50 [1]: 0.595 µM | IC50 [2]: 0.851 µM

CCc1cccc2c1CN(C(=O)N(C)C)CC2c1cccc(O)c1 (stereo not given)
IC50 [1]: 0.344 µM | IC50 [2]: 0.186 µM

CN(C)C(=O)N1Cc2cc(Br)ccc2C(c2cccc(O)c2)C1 (stereo not given)
IC50 [1]: 0.808 µM | IC50 [2]: 0.879 µM

COC(=O)Nc1nc2cc(C(=O)c3cccs3)ccc2[nH]1 [NOCODAZOLE]
Activity [25]: 62.1% | Activity [26]: 15.7% | Activity [27]: 12% | Activity [28]: 23.7%
